Bioassay records as filed in PubChem.
TRPC4 potent: allosterically enhances the mouse TRPC4 cation channel; Q9QUQ5; HEK293 TRPC4beta/mu-opioid, DAMGO EC20, Fluo-4 Ca2+ flux; stronger effect = higher value; B-score at 10 µM; actives 0.42% (n = 310,000); AID 2227;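 active means B-score of calcium response area above 5 SD of library B-scores, with initial fluorescence ratio within 5 SD of library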;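 further: B-score of integrated fluorescence ratio over time as area under calcium response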
Target sequence (Q9QUQ5 whole entry, looked up): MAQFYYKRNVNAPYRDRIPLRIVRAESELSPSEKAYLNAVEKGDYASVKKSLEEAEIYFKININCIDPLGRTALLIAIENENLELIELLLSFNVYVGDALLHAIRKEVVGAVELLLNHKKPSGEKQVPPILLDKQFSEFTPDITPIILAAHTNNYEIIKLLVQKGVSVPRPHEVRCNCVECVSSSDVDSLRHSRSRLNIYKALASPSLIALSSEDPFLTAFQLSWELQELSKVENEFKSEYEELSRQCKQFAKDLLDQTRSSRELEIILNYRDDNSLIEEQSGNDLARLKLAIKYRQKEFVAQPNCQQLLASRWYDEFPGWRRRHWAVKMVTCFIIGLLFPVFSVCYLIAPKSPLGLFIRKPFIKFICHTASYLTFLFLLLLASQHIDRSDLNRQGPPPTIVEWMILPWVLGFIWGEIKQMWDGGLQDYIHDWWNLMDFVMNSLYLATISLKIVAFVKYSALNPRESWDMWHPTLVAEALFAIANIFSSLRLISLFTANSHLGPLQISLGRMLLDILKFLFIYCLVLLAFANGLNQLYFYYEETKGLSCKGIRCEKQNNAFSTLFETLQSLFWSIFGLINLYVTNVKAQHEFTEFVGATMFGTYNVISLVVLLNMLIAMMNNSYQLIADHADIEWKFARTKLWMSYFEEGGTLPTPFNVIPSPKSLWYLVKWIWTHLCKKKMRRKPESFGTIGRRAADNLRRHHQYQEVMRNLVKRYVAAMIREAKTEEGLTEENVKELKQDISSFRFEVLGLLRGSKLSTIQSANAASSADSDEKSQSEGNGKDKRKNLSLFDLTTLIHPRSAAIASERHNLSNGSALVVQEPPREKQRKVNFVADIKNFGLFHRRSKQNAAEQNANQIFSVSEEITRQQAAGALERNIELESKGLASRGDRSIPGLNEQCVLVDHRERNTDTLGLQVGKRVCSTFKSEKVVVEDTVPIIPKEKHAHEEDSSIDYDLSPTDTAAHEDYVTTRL
TRPC6 act: activates the mouse TRPC6 cation channel. Q61143. HEK293-TRPC6 membrane potential dye fluorescence; stronger effect = higher value. B-score at 10 µM. actives 0.13% (n = 310,000). AID 2550;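 active means B-score of the integrated fluorescence ratio above library mean plus 3 SD, and starting fluorescence ratio within library mean plus 5 SD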;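 further: higher score means more depolarization so channel activation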
Pemphigus Ab inh: blocks pemphigus antibody binding to human desmoglein-3; AID 588358; binding (percent of control), % at 10 µM; P32926; DSG3-coupled beads, scFv-anti-DSG3-GFP binding, flow cytometry; stronger effect = lower value; actives 0.48% (n = 310,000);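 active means binding more than 3 SD below its plate's average and above zero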;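 further: hits lower antibody fragment binding to DSG3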
TRPC4 block: blocks the mouse TRPC4 cation channel | HEK293 TRPC4beta/mu-opioid, DAMGO-evoked Fluo4 calcium flux; stronger effect = lower value | B-score at 10 µM | AID 2247 | actives 0.39% (n = 300,000);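 active means B-score over 3 SD under the library average, no early fluorescence shift, positive overall ratio signal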
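test system = HEK293 cells with stable TRPC4beta plus mu-opioid receptor expression | detection = Fluo4 Ca2+ flux fluorescence | read-out = integrated fluorescence ratio relative to baseline, converted to per-well B score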
TRPC4 act: opens the mouse TRPC4 cation channel; HEK293 TRPC4beta/mu-opioid, Fluo4 calcium fluorescence; stronger effect = higher value; AID 2237; B-score at 10 µM; Q9QUQ5; actives 0.49% (n = 310,000);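 active means B-score above 5 SD of library B-scores, and initial fluorescence ratio not above library mean plus 5 SD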;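 further: positive B-score marks a calcium rise read as TRPC4 activation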
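System: HEK293 cells stably co-expressing mouse TRPC4beta and mu-opioid receptor; Schedule: Fluo4 dye loading 45 min at room temperature, 110 s recording; Detection: Fluo4 fluorescence, kinetic; Evaluation: B-scored integrated calcium fluorescence ratio; Controls: buffer (low) and maximal DAMGO (high).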
TRPC6 inh: inhibitors of mouse TRPC6 channel; Q61143; HEK293-TRPC6, membrane potential dye, ACh-evoked depolarization; stronger effect = lower value; B-score at 10 µM; actives 1.1% (n = 310,000);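 active means B-score under library mean minus 3 SD, initial fluorescence not abnormally high, positive integrated signal ratio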;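 further: B-score derived from integrated fluorescence ratio over the kinetic read; more negative B-score means stronger inhibition of depolarization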
TRPC4 sel inh 2: second check of whether TRPC6 inhibitors also affect mouse TRPC4; actives 42% (n = 920); shares compounds with TRPC6 inh; inhibition, % at 10 µM; HEK293 TRPC4/MOR, membrane potential dye fluorescence; channel activated by saturating DAMGO dose;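 active means compounds whose fluorescence signal differed from control wells by over 3 SD, either direction, in both duplicate plates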
TRPC4 spec: mouse TRPC4 off-target activity of TRPC6 inhibitors | shares compounds with TRPC6 inh | HEK293 TRPC4/mu-opioid, membrane potential fluorescence | activity change, negative = inhibition, % at 10 µM | actives 61% (n = 920);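 active means rise or fall in signal beyond 3 SD of buffer-only wells in both replicate plates, either sign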;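 further: integrated kinetic ratio of fluorescence range over baseline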
HEK293 MPD ctr 2-1: parental HEK293 nonspecific activity of TRPC6 inhibitors, second screen | actives 31% (n = 920) | signal change vs control, % at 10 µM | shares compounds with TRPC6 inh | parental HEK293 membrane potential dye fluorescence; maximal acetylcholine challenge after compound addition;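 active means membrane potential signal moving either way by over 3 SD of the maximum-effect control, in both duplicate plates, meaning non-specific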
HEK293 MPD ctr-1: checks TRPC6 inhibitor effects in parental HEK293 cells. shares compounds with TRPC6 inh. AID 2780. membrane potential signal change, % at 10 µM. parental HEK293 membrane potential dye fluorescence. actives 60% (n = 920);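 active means membrane potential signal shifting up or down by more than 3 SD of buffer-only wells, on both duplicate plates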
HEK293 MPD ctr-2: counter-screen for TRPC6 modulators: effect in parental HEK293 cells; membrane potential dye fluorescence; shares compounds with TRPC6 inh; membrane potential signal change, % at 10 µM; actives 51% (n = 2,400);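 active means membrane potential signal moves up or down beyond 5 SD from buffer-only wells, on both duplicate plates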
HEK293 MPD ctr 2-2: parental HEK293 nonspecific activity of TRPC6 modulators, second screen; shares compounds with TRPC6 inh; membrane potential dye fluorescence; after compound, maximal acetylcholine stimulation; inhibition, % at 10 µM; actives 14% (n = 2,400); AID 488926;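 active means membrane potential signal drops by more than 5 SD from the mean control signal, in both duplicate plates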;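 further: plate controls were acetylcholine ECmax control wells for no effect and buffer only wells for full effect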
TRPC4/MOR mod: mouse TRPC4 off-target activity of TRPC6 modulators; shares compounds with TRPC6 inh; HEK293 TRPC4/mu-opioid, membrane potential fluorescence; percent change from control (negative = decrease, positive = increase), % at 10 µM; actives 69% (n = 2,400); AID 488927;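 active means membrane potential signal moved up or down beyond 5 SD of buffer control wells, in both duplicate plates, actives on both sides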;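 further: plate controls were assay buffer wells for no effect and DAMGO maximal-effect wells for full effect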
TRPC4/MOR inh 2: second selectivity test of TRPC6 modulators against mouse TRPC4; inhibition, % at 10 µM; AID 488928; actives 55% (n = 2,400); HEK293 TRPC4/mu-opioid, membrane potential dye fluorescence; stimulated with maximal-effect DAMGO; shares compounds with TRPC6 inh;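 active means drop in membrane potential signal beyond 5 SD of the control wells in both duplicate plates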;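 further: TRPC4 counter screen for TRPC6 hits run under conditions tuned for TRPC6 not TRPC4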
TRPC6 inh conf: mouse TRPC6 inhibitor confirmation; shares compounds with TRPC6 inh; HEK293-TRPC6, membrane potential dye, ACh-evoked depolarization; inhibition, % at 10 µM; actives 43% (n = 3,300); AID 488960;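 active means fluorescence ratio falls more than 5 SD below the full-stimulation control mean, in both duplicate runs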;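 further: integrated fluorescence ratio of peak minus minimum over baseline after agonist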
TRPC6 act confirm: mouse TRPC6 activator confirmation; shares compounds with TRPC6 inh; HEK293-TRPC6 membrane potential dye fluorescence, FDSS; activation, % at 10 µM; actives 11% (n = 2,800);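 active means ratio signal rise beyond 5 SD above unstimulated control wells' mean, seen in both duplicate runs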;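 further: plate controls were buffer EC0 wells for no effect and acetylcholine ECmax response for full effect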
* hit, by the source's call; i = inactive; . = not tested or not shown; + = active, no number. An excerpt weighted towards active compounds, which were near 2.5% of everything screened.

SMILES	TRPC4 potent	TRPC6 act	Pemphigus Ab inh	TRPC4 block	TRPC4 act	TRPC6 inh	HEK293 MPD ctr-2	HEK293 MPD ctr 2-2	TRPC4/MOR mod	TRPC4/MOR inh 2	TRPC6 inh conf	TRPC6 act confirm	others
O=C1/C(=C/c2ccccc2)Nc2ccccc21	i	70*	144	i	83*	i	+	+	309%*	i	.	587%*
CC12CCCCC1N(O)C(=O)C(=O)N2O (configuration not stated)	i	i	89	i	i	i	.	.	.	.	.	.
CCOc1cccc2sc(N(CCN(CC)CC)C(=O)c3cccc([N+](=O)[O-])c3)nc12	i	i	105	i	i	-5*	i	i	-10%*	62%*	i	.
CCc1ccccc1OCC(=O)NC1CCCC1	i	i	100	i	i	-5.8*	112%*	i	20%*	i	41%*	.
CCCCCCN1C=CC=C/C1=C\C=C(C#N)C#N	i	13*	106	i	i	i	253%*	i	75%*	i	i	102%*
Cc1ccccc1-c1cc(C(=O)NCC2CC2)nn1CC1CC(c2cccc([N+](=O)[O-])c2)=NO1 (configuration not stated)	.	.	98	.	.	.	.	.	.	.	.	.
OCCCNc1c2ccccc2nc2ccccc12	i	i	99	-6*	i	-6.1*	-231%*	i	-36%*	46%*	37%*	i
Cc1nn(CC(=O)O)c(C)c1C	i	i	102	i	i	i	.	.	.	.	.	.
N#Cc1c2ccc(O)cc2n2ccccc12	i	16*	92	i	i	-6.8*	436%*	86%*	55%*	i	64%*	126%*
CN1CCN(c2ccccc2NC(=O)c2ccc(N3CCCC3)c([N+](=O)[O-])c2)CC1	i	i	99	i	i	-11*	-108%*	i	-30%*	82%*	58%*	i
Cc1cccc(NC(=O)Nc2ccccc2[N+](=O)[O-])n1	i	i	94	i	i	i	.	.	.	.	.	.
Cc1ccc(C(=O)N2CCN(S(=O)(=O)c3ccc(C)cc3)CC2)cc1	i	i	101	i	i	-5.1*	i	i	i	i	79%*	.
Cc1ccc(Sc2c([N+](=O)[O-])c(C)nn2C)cc1	i	i	106	i	i	-8.3*	.	.	.	.	85%*	i	TRPC4 sel inh 2=i;TRPC4 spec=i;HEK293 MPD ctr 2-1=-4.0%*;HEK293 MPD ctr-1=i
O=S(=O)(Nc1cccc(CCc2ccccn2)c1)c1ccc2ccccc2c1	.	.	106	.	.	.	.	.	.	.	.	.
COc1cc(C(=O)OCC(=O)Nc2ccc(N3CCOCC3)cc2)ccc1OCC(C)C	i	i	104	i	i	i	.	.	.	.	.	.
O=C(NCC1CCN(c2ccc(S(=O)(=O)N3CCOCC3)cc2)CC1)c1cccc(Cl)c1	i	i	139	i	i	-6.3*	i	i	-30%*	i	45%*	i
CCCCOc1ccccc1NC(=O)CSc1nnnn1C(C)(C)C	i	12*	104	i	i	i	187%*	i	38%*	i	.	114%*
CC(C)[C@H](NC(=O)c1ccccc1)C(=O)OCC(=O)Nc1ncc(Cl)cc1Cl	.	.	116	.	.	.	.	.	.	.	.	.
CCCCc1cc(=O)oc2cc(C)cc(OCC(=O)NCc3ccncc3)c12	i	i	102	i	i	-7.4*	i	i	i	i	i	i
Cc1ccc2sc(N(CCCN(C)C)C(=O)c3nc4ccccc4s3)nc2c1C	i	i	108	i	i	i	.	.	.	.	.	.
CC(C)COc1ccc(C(=O)OC2CC(C)(C)OCC2CN(C)C)cc1 (configuration not stated)	i	14*	97	i	i	i	300%*	i	46%*	42%*	i	136%*
Cc1ccc(N(CC(=O)NCCc2ccccc2)C(=O)CCC(=O)Nc2cc(C)ccn2)cc1	i	i	100	i	i	i	.	.	.	.	.	.
